ChEMBL document CHEMBL5576114, “Inhibition of DXR in the MEP pathway with lipophilic N-alkoxyaryl FR900098 analogs” (RSC Med Chem, 2024)
Calls of active or inactive are those of the source. No cut-off for these calls is given here.

Legend:
[1] = test system: Mycobacterium tuberculosis; assay: Antibacterial activity against Mycobacterium tuberculosis H37Rv assessed as reduction in bacterial growth; type: functional
Plasmodium falciparum [2] = assay: Antiplasmodial activity against Plasmodium falciparum; type: functional, organism-based
How it was run: (§1)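 Asynchronous cultures in 2% hematocrit, RPMI-1640 complete medium with 0.5% Albumax, under 5% O2/5% CO2/90% N2 at 37 °C. Diluted to 0.5% parasitemia, inhibitors 1.2 nM to 492.4 µM added at start. Growth read after 3 days as DNA content by PicoGreen fluorescence (485/528 nm). IC50 from 4-parameter nonlinear regression; technical duplicate, biological triplicate.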

[3] = target: T1, 1-deoxy-D-xylulose 5-phosphate reductoisomerase (Mycobacterium tuberculosis, UniProt P9WNS1); assay: Inhibition of Mycobacterium tuberculosis DXR using DXP as substrate preincubated for 10 mins followed by NADPH addition and measured after 5 mins by spectrophotometric assay
T1 sequence (P9WNS1 whole entry): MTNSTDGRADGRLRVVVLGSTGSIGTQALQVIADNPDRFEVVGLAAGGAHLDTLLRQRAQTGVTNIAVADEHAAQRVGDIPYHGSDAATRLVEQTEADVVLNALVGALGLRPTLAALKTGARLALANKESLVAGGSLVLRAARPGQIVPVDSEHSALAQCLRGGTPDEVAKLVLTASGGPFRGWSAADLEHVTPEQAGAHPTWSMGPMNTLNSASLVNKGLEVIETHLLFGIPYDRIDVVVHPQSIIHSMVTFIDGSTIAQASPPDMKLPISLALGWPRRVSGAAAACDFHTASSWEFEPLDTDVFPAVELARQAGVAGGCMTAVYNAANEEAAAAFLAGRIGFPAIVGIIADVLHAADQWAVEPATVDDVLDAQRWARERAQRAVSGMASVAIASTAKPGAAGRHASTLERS

[4] = target: T2, 1-deoxy-D-xylulose 5-phosphate reductoisomerase, apicoplastic (Plasmodium falciparum (isolate 3D7), UniProt Q8IKG4); assay: Inhibition of Plasmodium falciparum DXR
T2 sequence (Q8IKG4 whole entry): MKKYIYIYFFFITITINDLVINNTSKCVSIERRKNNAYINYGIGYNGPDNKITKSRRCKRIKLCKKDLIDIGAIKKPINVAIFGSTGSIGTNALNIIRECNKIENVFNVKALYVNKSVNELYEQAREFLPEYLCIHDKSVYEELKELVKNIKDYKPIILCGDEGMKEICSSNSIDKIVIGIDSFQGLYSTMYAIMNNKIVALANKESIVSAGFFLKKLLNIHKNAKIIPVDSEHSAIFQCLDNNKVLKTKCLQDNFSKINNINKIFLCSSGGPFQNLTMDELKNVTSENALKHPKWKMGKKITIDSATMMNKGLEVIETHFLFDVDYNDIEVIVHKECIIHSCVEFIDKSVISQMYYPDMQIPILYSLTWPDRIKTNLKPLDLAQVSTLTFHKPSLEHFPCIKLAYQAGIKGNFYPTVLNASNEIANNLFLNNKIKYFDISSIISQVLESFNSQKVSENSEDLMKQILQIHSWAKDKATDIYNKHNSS

Plasmodium falciparum [5] = assay: Antiplasmodial activity against Plasmodium falciparum E1-C12 harboring with had1 mutation assessed as reduction in parasite growth by measuring DNA content after 3 days by PicoGreen staining based FLUOstar omega microplate reader analysis; type: functional, organism-based; settings: time 3.0 day
How it was run: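 E1-C12 (had1) parasites, asynchronous, at 2% hematocrit in RPMI-1640/0.5% Albumax with hypoxanthine, under 5% O2/5% CO2/90% N2 at 37 °C. Started at 0.5% parasitemia and dosed at 1.2 nM–492.4 µM. After 3 days, DNA was stained with PicoGreen (ex 485/em 528). IC50 came from a 4-parameter fit; technical duplicates, biological triplicates.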

[6] = test system: Mycobacterium tuberculosis; assay: Antibacterial activity against Mycobacterium tuberculosis H37Rv assessed as reduction in bacterial growth incubated for 2 weeks by macroscopic plate reader analysis; type: functional; settings: 336 h
How it was run: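 H37Rv grown in 7H9 broth with 0.08% NaCl, 0.4% glucose, 0.05% casitone and 0.05% tyloxapol, then diluted 1:500. Compounds were made as 20 mg/mL DMSO stocks and run as eleven 2-fold serial dilutions. Plates were held 2 weeks at 37 °C and MIC99 was read macroscopically. Three independent measurements.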

Plasmodium falciparum [7] = assay: Antiplasmodial activity against Plasmodium falciparum E1-C12 harboring with had1 mutation assessed as reduction in parasite growth by measuring DNA content after 3 days in presence of IPP by PicoGreen staining based FLUOstar omega microplate reader analysis; type: functional, organism-based; settings: time 3.0 day
How it was run: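 IPP rescue in had1 E1-C12 parasites: 125 µM IPP was present for the whole assay. Cultures at 2% hematocrit in Albumax-supplemented RPMI, 5% O2/5% CO2, 37 °C, started at 0.5% parasitemia. Inhibitors were dosed at 1.2 nM–492.4 µM, and growth was read after 3 days by PicoGreen fluorescence. 4-parameter fit; duplicate wells, biological triplicates.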

[8] = Cytotoxicity against human HepG2 cells assessed as reduction in cell viability after 24 hrs by Cell Titer Glo assay; type: toxicity, cell-based
How it was run: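 HepG2 cells in DMEM with 4 mM L-glutamine and 4.5 g/L glucose, trypsinized and plated from a 4×10^5 cells/mL suspension. Compounds were tested as two-fold dilutions from 100 to 0.1 µg/mL, with a DMSO-only control, in duplicate. After 24 h at 37 °C, 5% CO2, CellTiter-Glo luminescence was read after 20 min in the dark.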

[9] = target: T2, 1-deoxy-D-xylulose 5-phosphate reductoisomerase, apicoplastic; assay: Inhibition of Plasmodium falciparum DXR expressed in Escherichia coli BL21 CodonPlus (DE3)-RIL cells using DOXP as substrate in presence of NADPH by UV-visible spectrophotometry
[10] = target: T3, 1-deoxy-D-xylulose 5-phosphate reductoisomerase (Mycobacterium tuberculosis) (UniProt P9WNS1); assay: Inhibition of Mycobacterium tuberculosis DXR expressed in Escherichia coli BL21 CodonPlus (DE3)-RIL cells using DOXP as substrate at 100 uM in presence of NADPH by UV-visible spectrophotometry relative to control
T3 sequence (whole entry): T1 sequence (P9WNS1 whole entry)
How it was run: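 Recombinant MtbDXR (pET101/D-TOPO in E. coli BL21 CodonPlus (DE3)-RIL, IMAC-purified) at 0.89 µM in 100 mM MES pH 6.5, 25 mM MgCl2, 150 µM NADPH, 47 µM DOXP, 37 °C. Inhibitor was tested at a single 100 µM. NADPH oxidation was followed at 340 nm, and percent remaining activity was reported. Technical duplicates.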

[11] = target: T4, 1-deoxy-D-xylulose 5-phosphate reductoisomerase, apicoplastic (Plasmodium falciparum (isolate 3D7)) (UniProt Q8IKG4); assay: Inhibition of Plasmodium falciparum DXR expressed in Escherichia coli BL21 CodonPlus (DE3)-RIL cells using DOXP as substrate at 100 uM in presence of NADPH by UV-visible spectrophotometry relative to control
T4 sequence (whole entry): T2 sequence (Q8IKG4 whole entry)
How it was run: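 PfDXR single-point test at 100 µM inhibitor. Conditions: 0.86 µM IMAC-purified enzyme, 100 mM Tris pH 7.8, 25 mM MgCl2, 150 µM NADPH, 37 °C. Reaction was started with 144 µM DOXP, and NADPH oxidation was monitored at 340 nm. Percent remaining activity was reported; technical duplicates.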

[12] = target: T1, 1-deoxy-D-xylulose 5-phosphate reductoisomerase; assay: Inhibition of Mycobacterium tuberculosis DXR expressed in Escherichia coli BL21 CodonPlus (DE3)-RIL cells using DOXP as substrate in presence of NADPH by UV-visible spectrophotometry
Plasmodium falciparum [13] = assay: Antiplasmodial activity against Plasmodium falciparum 3D7 assessed as reduction in parasite growth by measuring DNA content after 3 days by PicoGreen staining based FLUOstar omega microplate reader analysis; type: functional, organism-based; settings: 3D7, 72 h; how it was run: as §1

Row | Structure (SMILES) | MIC [1] [µg/mL] | IC50 (Plasmodium falciparum [2]) [nM] | IC50 [3] [nM] | IC50 [4] [nM] | Activity (Plasmodium falciparum [5]) | MIC [6] [µM] | Activity (Plasmodium falciparum [7]) | IC50 at 24 h [8] [µM] | IC50 [9] [nM] | inhibition [10] [%] | inhibition [11] [%] | IC50 [12] [nM] | IC50 (Plasmodium falciparum [13]) [nM]
1 | O=CN(O)CCCP(=O)(O)O [FOSMIDOMYCIN] | > 500 | 1020 | – | – | – | – | – | – | – | – | – | – | –
2 | CC(=O)N(O)CCCP(=O)(O)O [FR-900098] | > 500 | – | 2910 | 22 | – | – | – | – | – | – | – | – | –
3 | CC(=O)N(CCC(c1ccc(Cl)c(Cl)c1)P(=O)(O)O)OC(C)c1ccc(F)cc1 (stereo not drawn) | – | – | – | – | Active | > 200 | inactive | > 200 | 470 | > 90 | > 90 | 4780 | 2420
4 | COc1ccc(C(C)ON(CCC(c2ccc(Cl)c(Cl)c2)P(=O)(O)O)C(C)=O)cc1 (stereo not drawn) | – | – | – | – | Active | > 98 | inactive | > 200 | 110 | > 90 | > 90 | 780 | 300
